Measurements taken from ChEMBL document CHEMBL2424622, “Development of amino-pyrimidine inhibitors of c-Jun N-terminal kinase (JNK): kinase profiling guided optimization of a 1,2,3-benzotriazole lead” (Bioorg Med Chem Lett, 2013).

What was measured:
[1] = target: Tyrosine-protein kinase FRK (Homo sapiens) (UniProt P42685); assay: Competitive binding affinity to FRK (unknown origin) at 10 uM in presence of ATP relative to control
Outline: (§1)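 In vitro ATP-site competition binding assay, part of profiling against a diverse panel of 128 kinases. Each compound was tested at a single concentration of 10 µM. Kinome selectivity was summarized as S15 selectivity scores.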

[2] = target: c-Jun N-terminal kinase, JNK (Homo sapiens, UniProt P45983+P53779+P45984); assay: Inhibition of JNK in human SW1353 cells assessed as inhibition of TNFalpha-induced c-Jun phosphorylation incubated for 30 mins prior to TNFalpha induction measured after 20 mins; type: cell-based
Outline: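 SW1353 cells were stimulated with TNFa, and the read-out was inhibition of phosphorylation of the downstream substrate c-Jun. Values are the mean of at least three experiments.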

[3] = target: Phosphorylase b kinase gamma catalytic chain, skeletal muscle/heart isoform (Homo sapiens) (UniProt Q16816); assay: Competitive binding affinity to PHKG1 (unknown origin) at 10 uM in presence of ATP relative to control
Chain of Phosphorylase b kinase gamma catalytic chain, skeletal muscle/heart isoform (Homo sapiens) (Q16816 whole entry, looked up, canonical isoform): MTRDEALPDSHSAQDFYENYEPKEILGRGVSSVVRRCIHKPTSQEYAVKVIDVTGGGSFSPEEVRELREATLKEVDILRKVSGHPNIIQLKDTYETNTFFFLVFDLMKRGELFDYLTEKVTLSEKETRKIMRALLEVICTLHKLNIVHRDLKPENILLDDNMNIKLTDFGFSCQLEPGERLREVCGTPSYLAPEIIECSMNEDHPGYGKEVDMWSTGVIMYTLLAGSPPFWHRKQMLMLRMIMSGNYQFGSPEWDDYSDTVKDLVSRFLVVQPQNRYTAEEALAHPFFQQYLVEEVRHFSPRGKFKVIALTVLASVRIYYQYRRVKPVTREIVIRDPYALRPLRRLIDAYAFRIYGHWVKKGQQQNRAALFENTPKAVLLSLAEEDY
Outline: (§2)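 In vitro ATP-site competition binding assay across a diverse panel of 128 kinases, with compound tested at a single concentration. Kinase selectivity scores (S15) were calculated from the panel profiles.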

[4] = target: Mitogen-activated protein kinase 11 (Homo sapiens, UniProt Q15759); assay: Competitive binding affinity to p38-beta (unknown origin) at 10 uM in presence of ATP relative to control; outline: as §2
Chain of Mitogen-activated protein kinase 11 (Q15759 whole entry): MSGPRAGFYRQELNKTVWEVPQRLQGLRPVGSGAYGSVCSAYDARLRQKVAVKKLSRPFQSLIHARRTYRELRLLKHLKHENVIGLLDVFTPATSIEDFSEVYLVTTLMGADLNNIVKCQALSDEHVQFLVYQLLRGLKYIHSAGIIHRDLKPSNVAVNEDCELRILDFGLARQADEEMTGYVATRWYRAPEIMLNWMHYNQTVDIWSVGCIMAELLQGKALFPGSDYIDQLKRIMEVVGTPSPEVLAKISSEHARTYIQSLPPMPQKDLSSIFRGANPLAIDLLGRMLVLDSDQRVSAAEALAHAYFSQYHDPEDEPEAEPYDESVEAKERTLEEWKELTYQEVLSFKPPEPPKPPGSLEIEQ

[5] = target: T1, Cyclin-G-associated kinase (Homo sapiens) (UniProt O14976); assay: Competitive binding affinity to GAK (unknown origin) at 10 uM in presence of ATP relative to control; outline: as §1
T1 sequence (whole entry): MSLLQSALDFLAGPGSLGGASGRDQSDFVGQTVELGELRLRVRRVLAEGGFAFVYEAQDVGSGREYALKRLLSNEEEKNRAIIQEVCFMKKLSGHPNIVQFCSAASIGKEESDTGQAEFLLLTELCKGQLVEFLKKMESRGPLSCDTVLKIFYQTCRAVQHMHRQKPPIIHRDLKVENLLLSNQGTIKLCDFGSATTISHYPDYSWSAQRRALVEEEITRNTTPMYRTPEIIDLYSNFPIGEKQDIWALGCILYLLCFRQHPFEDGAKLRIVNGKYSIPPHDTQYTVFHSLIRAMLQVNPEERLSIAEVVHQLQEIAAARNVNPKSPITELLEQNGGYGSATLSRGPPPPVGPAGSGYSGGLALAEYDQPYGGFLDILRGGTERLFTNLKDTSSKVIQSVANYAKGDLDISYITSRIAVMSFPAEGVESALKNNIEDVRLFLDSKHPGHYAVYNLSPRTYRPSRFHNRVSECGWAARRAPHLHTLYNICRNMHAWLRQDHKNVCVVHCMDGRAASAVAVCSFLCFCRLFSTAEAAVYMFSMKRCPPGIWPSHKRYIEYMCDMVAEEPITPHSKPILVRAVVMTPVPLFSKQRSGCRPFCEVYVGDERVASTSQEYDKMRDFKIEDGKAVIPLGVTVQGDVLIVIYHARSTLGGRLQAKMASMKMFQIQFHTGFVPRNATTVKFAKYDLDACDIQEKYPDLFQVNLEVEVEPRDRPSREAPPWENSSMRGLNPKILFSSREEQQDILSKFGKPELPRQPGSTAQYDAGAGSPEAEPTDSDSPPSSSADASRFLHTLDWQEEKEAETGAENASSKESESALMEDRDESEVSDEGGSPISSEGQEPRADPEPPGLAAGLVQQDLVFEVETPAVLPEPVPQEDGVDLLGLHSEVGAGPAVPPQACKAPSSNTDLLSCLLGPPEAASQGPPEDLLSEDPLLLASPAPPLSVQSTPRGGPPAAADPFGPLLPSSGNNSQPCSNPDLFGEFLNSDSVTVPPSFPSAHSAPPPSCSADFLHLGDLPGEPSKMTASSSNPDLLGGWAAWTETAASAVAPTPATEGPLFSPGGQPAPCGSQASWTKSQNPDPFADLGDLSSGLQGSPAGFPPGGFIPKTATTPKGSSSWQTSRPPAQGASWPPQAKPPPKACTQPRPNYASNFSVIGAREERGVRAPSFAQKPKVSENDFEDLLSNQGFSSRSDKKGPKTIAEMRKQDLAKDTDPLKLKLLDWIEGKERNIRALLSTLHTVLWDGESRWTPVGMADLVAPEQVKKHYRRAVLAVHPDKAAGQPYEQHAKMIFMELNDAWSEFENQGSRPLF

[6] = target: Mitogen-activated protein kinase 8 (Homo sapiens, UniProt P45983); assay: Competitive binding affinity to JNK1 (unknown origin) at 10 uM in presence of ATP relative to control
Chain of Mitogen-activated protein kinase 8 (P45983 whole entry): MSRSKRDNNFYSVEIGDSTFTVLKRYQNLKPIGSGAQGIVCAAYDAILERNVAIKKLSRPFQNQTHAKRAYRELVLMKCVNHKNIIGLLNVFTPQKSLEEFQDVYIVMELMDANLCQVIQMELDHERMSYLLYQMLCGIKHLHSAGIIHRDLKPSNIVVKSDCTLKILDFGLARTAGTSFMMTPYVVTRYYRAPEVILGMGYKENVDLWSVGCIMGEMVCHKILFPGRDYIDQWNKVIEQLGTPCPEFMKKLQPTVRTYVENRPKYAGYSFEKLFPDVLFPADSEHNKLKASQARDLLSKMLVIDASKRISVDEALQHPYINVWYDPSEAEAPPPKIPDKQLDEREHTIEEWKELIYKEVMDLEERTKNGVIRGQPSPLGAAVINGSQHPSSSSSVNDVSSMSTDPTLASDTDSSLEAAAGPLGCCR
Outline: (§3)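 In vitro ATP-site competition binding assay across a diverse panel of 128 kinases, with each compound tested at a single concentration. Kinase binding is expressed relative to control.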

[7] = target: T2, Dual specificity protein kinase TTK (Homo sapiens) (UniProt P33981); assay: Competitive binding affinity to TTK (unknown origin) at 10 uM in presence of ATP relative to control; outline: as §3
T2 sequence (whole entry): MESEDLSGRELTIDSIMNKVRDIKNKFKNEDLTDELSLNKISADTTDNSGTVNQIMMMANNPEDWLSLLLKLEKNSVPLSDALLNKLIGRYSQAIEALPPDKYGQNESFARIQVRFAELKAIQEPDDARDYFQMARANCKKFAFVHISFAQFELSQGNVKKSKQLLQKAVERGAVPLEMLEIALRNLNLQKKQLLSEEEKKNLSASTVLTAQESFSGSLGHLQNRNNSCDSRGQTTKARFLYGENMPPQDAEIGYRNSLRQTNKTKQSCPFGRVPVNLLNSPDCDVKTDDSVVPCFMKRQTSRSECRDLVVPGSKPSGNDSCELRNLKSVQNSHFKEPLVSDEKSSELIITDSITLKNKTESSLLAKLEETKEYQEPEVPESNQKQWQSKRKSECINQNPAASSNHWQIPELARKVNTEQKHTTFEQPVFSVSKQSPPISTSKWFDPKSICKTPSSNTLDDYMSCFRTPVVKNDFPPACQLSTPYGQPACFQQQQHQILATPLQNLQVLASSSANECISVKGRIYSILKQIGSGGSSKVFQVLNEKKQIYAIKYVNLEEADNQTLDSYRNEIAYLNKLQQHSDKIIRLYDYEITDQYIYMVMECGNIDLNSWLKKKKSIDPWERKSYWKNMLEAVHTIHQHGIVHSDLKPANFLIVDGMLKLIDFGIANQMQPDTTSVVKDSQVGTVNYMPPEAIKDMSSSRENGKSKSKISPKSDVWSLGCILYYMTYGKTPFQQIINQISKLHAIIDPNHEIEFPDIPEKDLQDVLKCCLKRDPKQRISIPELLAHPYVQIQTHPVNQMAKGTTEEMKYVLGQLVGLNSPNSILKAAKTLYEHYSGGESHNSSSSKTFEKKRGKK

[8] = target: Dual specificity protein kinase CLK3 (Homo sapiens) (UniProt P49761); assay: Competitive binding affinity to CLK3 (unknown origin) at 10 uM in presence of ATP relative to control
Chain of Dual specificity protein kinase CLK3 (Homo sapiens) (P49761 whole entry, looked up): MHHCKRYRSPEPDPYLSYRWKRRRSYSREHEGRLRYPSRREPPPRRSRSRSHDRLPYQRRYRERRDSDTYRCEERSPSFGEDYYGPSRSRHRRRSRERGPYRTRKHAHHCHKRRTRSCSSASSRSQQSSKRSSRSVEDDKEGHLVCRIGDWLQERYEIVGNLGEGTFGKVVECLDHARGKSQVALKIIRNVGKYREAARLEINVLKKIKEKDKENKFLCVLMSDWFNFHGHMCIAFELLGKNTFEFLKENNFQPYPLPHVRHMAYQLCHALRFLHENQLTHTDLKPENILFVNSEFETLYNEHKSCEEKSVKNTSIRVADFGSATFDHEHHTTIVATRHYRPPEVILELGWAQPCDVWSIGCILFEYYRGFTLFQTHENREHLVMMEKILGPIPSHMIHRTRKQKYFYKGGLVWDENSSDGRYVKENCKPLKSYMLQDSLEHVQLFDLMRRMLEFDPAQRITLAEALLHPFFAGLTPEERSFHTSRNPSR

Chain of Tyrosine-protein kinase FRK (Homo sapiens) (P42685 whole entry): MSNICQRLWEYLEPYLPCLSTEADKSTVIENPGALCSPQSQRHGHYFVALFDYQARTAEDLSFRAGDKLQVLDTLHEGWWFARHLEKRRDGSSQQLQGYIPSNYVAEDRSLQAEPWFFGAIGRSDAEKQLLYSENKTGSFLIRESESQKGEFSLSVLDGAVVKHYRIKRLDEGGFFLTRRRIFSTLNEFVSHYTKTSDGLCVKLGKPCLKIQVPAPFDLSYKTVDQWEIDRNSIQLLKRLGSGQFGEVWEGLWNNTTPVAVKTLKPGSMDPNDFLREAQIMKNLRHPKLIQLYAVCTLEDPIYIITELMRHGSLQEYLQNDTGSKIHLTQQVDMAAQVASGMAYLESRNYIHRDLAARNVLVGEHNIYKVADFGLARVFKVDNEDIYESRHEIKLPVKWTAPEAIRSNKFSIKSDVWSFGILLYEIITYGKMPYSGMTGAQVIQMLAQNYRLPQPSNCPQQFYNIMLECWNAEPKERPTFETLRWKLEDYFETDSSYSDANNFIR

## O[C@H]1CC[C@H](Nc2nccc(-n3nnc4ccccc43)n2)CC1
[1]
  inhibition: < 50%
[2]
  IC50: 790 nM
[3]
  inhibition: < 50%
[4]
  inhibition: < 50%
[5]
  inhibition: 100%
[6]
  inhibition: 99%
[7]
  inhibition: 99%
[8]
  inhibition: 82%

## CS(=O)(=O)CCCOc1cccc2c1ccn2-c1ccnc(N[C@H]2CC[C@H](C(=O)N3CCC(O)CC3)CC2)n1
[2]
  IC50: 1100 nM
[4]
  inhibition: > 85%
[6]
  inhibition: > 85%
[7]
  inhibition: > 85%

## O[C@H]1CC[C@H](Nc2nccc(-n3ncc4ccccc43)n2)CC1
[1]
  inhibition: < 50%
[2]
  IC50: 2700 nM
[3]
  inhibition: < 50%
[4]
  inhibition: < 50%
[5]
  inhibition: 100%
[6]
  inhibition: 99%
[7]
  inhibition: 100%
[8]
  inhibition: < 50%

## O[C@H]1CC[C@H](Nc2nccc(-c3n[nH]c4ccccc34)n2)CC1
[1]
  inhibition: < 50%
[2]
  IC50: 2300 nM
[3]
  inhibition: 77%
[4]
  inhibition: < 50%
[5]
  inhibition: 100%
[6]
  inhibition: 100%
[7]
  inhibition: 100%
[8]
  inhibition: 94%

## O[C@H]1CC[C@H](Nc2nccc(-n3ccc4ccccc43)n2)CC1
[1]
  inhibition: < 50%
[2]
  IC50: 2000 nM
[3]
  inhibition: < 50%
[4]
  inhibition: < 50%
[5]
  inhibition: 91%
[6]
  inhibition: 98%
[7]
  inhibition: 84%
[8]
  inhibition: < 50%

## O=C([C@H]1CC[C@H](Nc2nccc(-n3nnc4ccccc43)n2)CC1)N1CCOCC1
[1]
  inhibition: < 50%
[2]
  IC50: 1800 nM
[3]
  inhibition: < 50%
[4]
  inhibition: < 50%
[5]
  inhibition: 100%
[6]
  inhibition: 100%
[7]
  inhibition: 98%
[8]
  inhibition: < 50%

## N[C@H]1CC[C@H](Nc2nccc(-n3nnc4ccccc43)n2)CC1
[1]
  inhibition: < 50%
[2]
  IC50: 540 nM
[3]
  inhibition: 93%
[4]
  inhibition: < 50%
[5]
  inhibition: 91%
[6]
  inhibition: 99%
[7]
  inhibition: 96%
[8]
  inhibition: 94%
